Assay results published in the array DNA melting data of Ke et al. (doi:10.1101/2024.01.08.574731).

Legend:
[1] = folding enthalpy; higher = less favourable; fluorescence melt of hairpins on a sequencing array, two-state fit; conditions: sodium 0.088 M
How it was run: (§1)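 Cy3 fluorescence of library hairpins on a sequenced MiSeq flow cell, with annealed Cy3 and quencher oligos, was imaged in 50 mM Na-HEPES pH 8.0, 25 mM NaCl in 2.5 °C steps up to 60 °C. Signals were normalised to pre-quench Cy3 and to control variants. Melting temperature and folding enthalpy came from bootstrapped two-state fits, inverse-variance combined over four replicates. Fitted temperatures were raised by 9.35 °C to match UV melts.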

[2] = melting temperature; fluorescence melt of hairpins on a sequencing array, two-state fit, raised by 9.35 °C to match UV melts; conditions: sodium 0.088 M
How it was run: as §1

Sequence | folding enthalpy [1] | Tm [2]
GGAATCGAAAGATGGTCC ((((((....)))..))) | -8.55 kcal/mol | 25.8 °C
GGCATCGAAAGATCGCC ((((((....))).))) | -24.4 kcal/mol | 50.4 °C
GTAAACCGAAAGGTTAC (((.(((....)))))) | -15.7 kcal/mol | 43.2 °C
GTAGTACCGAAAGGTTAC (((..(((....)))))) | -11.1 kcal/mol | 29.8 °C
GATCTGAGTACAGATC ((((((....)))))) | -30.9 kcal/mol | 49.6 °C
GTATGACGAAAGTCGTAC (((.(((....))).))) | -30.3 kcal/mol | 53.8 °C
GAGTACGAAAGTACTC ((((((....)))))) | -35.7 kcal/mol | 64.8 °C
GATCTTCCACAAGATC ((((((....)))))) | -35.2 kcal/mol | 41.5 °C
GTTCTGCGAAAGCATAAC (((.(((....))).))) | -25 kcal/mol | 43.7 °C
GTGATGGGAAACCACCAC (((.(((....))).))) | -29.7 kcal/mol | 42.3 °C
GGATACCGAAAGGTTCC (((.(((....)))))) | -25.6 kcal/mol | 49.3 °C
GATCGGTAACCCGATC ((((((....)))))) | -32.7 kcal/mol | 54.3 °C
GTGTACGAAAGTAGTCAC ((((((....)))..))) | -12.2 kcal/mol | 30.9 °C
GTTGTCCGAAAGGATAAC (((.(((....))).))) | -44.9 kcal/mol | 51.9 °C
GTTCGAGCGAAAGCTAAC (((..(((....)))))) | -7.3 kcal/mol | 24.6 °C
GATCCTGACTAGGATC ((((((....)))))) | -43.3 kcal/mol | 56.7 °C
GCTTCCCGAAAGGGGAGC (((.(((....))).))) | -46 kcal/mol | 65.5 °C
GATCAGGTATCTGATC ((((((....)))))) | -40.8 kcal/mol | 57.5 °C
GCGCTAGCGAAAGCTCGC (((..(((....)))))) | -10.7 kcal/mol | 45.4 °C
GCAGGCACGAAAGTGTGC (((..(((....)))))) | -14.9 kcal/mol | 39.1 °C
GCTTAGCGAAAGCTCCGC ((..(((....)))..)) | -12.8 kcal/mol | 36 °C
GATCTCCCTGAGATC ((((((...)))))) | -34.7 kcal/mol | 55.3 °C
GGGCGTTCGAAAGAACCC (((..(((....)))))) | -19.9 kcal/mol | 50.3 °C

Sequence | folding enthalpy [1] | Tm [2]
GTTCCAGGAAACTGAAAC (((.(((....))).))) | -19.4 kcal/mol | 30.4 °C
GAATGTGGAAACGCATTC (((((.(....).))))) | -37.5 kcal/mol | 46 °C
GTCTCCGCGAAAGCGGAC (((..(((....)))))) | -6.7 kcal/mol | 34.2 °C
GCCTTGCGAAAGCGGGGC (((..((....))..))) | -33.2 kcal/mol | 65.2 °C
GCACGCGGAAACGCGTAC (.(((((....))))).) | -10.1 kcal/mol | 48.1 °C
GCATAGCGAAAGCTTCGC ((..(((....)))..)) | -10.1 kcal/mol | 34.6 °C
GCTTGCCGAAAGGCTAGC (((.(((....))).))) | -27.8 kcal/mol | 64.4 °C
GCGGGAGCGAAAGCTCGC (((..(((....)))))) | -10.9 kcal/mol | 55.8 °C
CGTTCGGAAACGAGACG ((((((....))).))) | -24.1 kcal/mol | 39 °C
GATCAGAAGGCTGATC ((((((....)))))) | -29.4 kcal/mol | 45.8 °C
GACACAGGAAACTATGTC ((((.((....)).)))) | -24.5 kcal/mol | 29.9 °C
GATCTACCTGTAGATC ((((((....)))))) | -39.4 kcal/mol | 52.8 °C
GGCCCGGGAAACCGGGTC (.(((((....))))).) | -28.9 kcal/mol | 67.3 °C
GCGTTCCCGAAAGGGCGC (((..(((....)))))) | -27.2 kcal/mol | 53.9 °C
GCCACGGGAAACCGCGAC (.(.(((....))).).) | -12.1 kcal/mol | 29.1 °C
GAAAAGGGAAACTTTTTC (((((.(....).))))) | -11.5 kcal/mol | 29.6 °C
GGGGAGTCGAAAGACCCC (((..(((....)))))) | -29.2 kcal/mol | 54.7 °C
GATCTAACTATAGATC ((((((....)))))) | -29.3 kcal/mol | 37.5 °C
GATCAGCCGGCTGATC ((((((....)))))) | -48 kcal/mol | 63.4 °C
GTAGTCGGAAACAACTAC (((((.(....).))))) | -24.5 kcal/mol | 33.6 °C
GATCAACAGTTGATC ((((((...)))))) | -40.3 kcal/mol | 41.7 °C
GATCACCCTCGTGATC ((((((....)))))) | -43.6 kcal/mol | 55.8 °C
GCTGGCGAAAGCCCTAGC ((((((....)))..))) | -12 kcal/mol | 40.9 °C

Sequence | folding enthalpy [1] | Tm [2]
GATCCTTTAGAGGATC ((((((....)))))) | -43.7 kcal/mol | 52.2 °C
GGCGCAGGAAACCGCACC ((.((.(....).)).)) | -27.5 kcal/mol | 39 °C
GTGGATCGAAAGATCAC (((.(((....)))))) | -13.3 kcal/mol | 48.8 °C
GAGCGCGGAAACACGCCC (.(((.(....).))).) | -12 kcal/mol | 38.4 °C
GTATATGAAAATATAC ((((((....)))))) | -23.7 kcal/mol | 39.1 °C
GCGTCCGAAAGGATTCGC ((((((....)))..))) | -26.9 kcal/mol | 47.1 °C
GCGTTATTACGC ((((....)))) | -26 kcal/mol | 53.9 °C
GTACGTGGAAACACATAC (((.(((....))).))) | -22.1 kcal/mol | 32.7 °C
GACGTACGAAAGTAAGTC (((.(((....))).))) | -29.2 kcal/mol | 50.6 °C
GCGATTGGAAACAGTCGC ((((.((....)).)))) | -42 kcal/mol | 54.2 °C
GATCTACCATTAGATC ((((((....)))))) | -33.2 kcal/mol | 37.9 °C
GATCTTGAGTAAGATC ((((((....)))))) | -25.4 kcal/mol | 40.4 °C
CGCGCGGAAACGCAGGCG ((((((....)))..))) | -28.6 kcal/mol | 57.2 °C
GACCGCCGAAAGGCGTC (((.(((....)))))) | -8.69 kcal/mol | 45.4 °C
GGCTGGGGAAACCTGGCC (((..((....))..))) | -30.6 kcal/mol | 51.7 °C
GTTTCTGGAAACGGAAAC (((((.(....).))))) | -31.8 kcal/mol | 45.5 °C
TCAGTGAAAACTGA (((((....))))) | -16.9 kcal/mol | 42.6 °C
GTCATCCCGAAAGGGGAC (((..(((....)))))) | -14.1 kcal/mol | 37.8 °C
GGCTACGGAAACGTAACC ((.((((....)))).)) | -26.2 kcal/mol | 42.1 °C
GATCGAGAGGTCGATC ((((((....)))))) | -19 kcal/mol | 50.1 °C
CGTTGGAAACAACG (((((....))))) | -30.3 kcal/mol | 52.9 °C
GGTAGGGGAAACCCTATC (.(((((....))))).) | -24.4 kcal/mol | 44.3 °C
GGTGTCGAAAGACAACC ((((((....))).))) | -26.1 kcal/mol | 55.7 °C

Sequence | folding enthalpy [1] | Tm [2]
GTTGAGGGAAACCTTGAC ((..(((....)))..)) | -12 kcal/mol | 29.7 °C
GATCTCAAAAGAGATC ((((((....)))))) | -29.8 kcal/mol | 48.5 °C
GATCACTTAGGTGATC ((((((....)))))) | -41.6 kcal/mol | 57.6 °C
GAGTGGCGAAAGCCCCTC (((.(((....))).))) | -19.9 kcal/mol | 48.3 °C
GGTTTGCGAAAGCACACC (((.(((....))).))) | -28.2 kcal/mol | 51.7 °C
GAGGTTACGAAAGTACTC (((..(((....)))))) | -14.3 kcal/mol | 27.9 °C
GATCGTGCGAACGATC ((((((....)))))) | -32.9 kcal/mol | 64.1 °C
GATCCACTAGTGGATC ((((((....)))))) | -40.6 kcal/mol | 62.3 °C
GCCTGACGAAAGTCTGGC (((.(((....))).))) | -37.2 kcal/mol | 67.5 °C
GAACTGGCGAAAGCCTTC (((..(((....)))))) | -6.15 kcal/mol | 19.7 °C
GATCTATGCTTAGATC ((((((....)))))) | -35.8 kcal/mol | 44.5 °C
GTCAGCCGAAAGGCGGAC (((.(((....))).))) | -33.1 kcal/mol | 68 °C
GTTTCGGGAAACTGAGAC ((.((.(....).)).)) | -13.2 kcal/mol | 35.7 °C
GTAGCCGAAAGGCTTAC ((((((....))).))) | -10.3 kcal/mol | 43.1 °C
GCCGTCGGAAACGACGAC (.(((((....))))).) | -13.3 kcal/mol | 54.8 °C
GTCGATTCGAAAGAAGAC (((..(((....)))))) | -13 kcal/mol | 29.7 °C
GATTAAGAAATTAATC ((((((....)))))) | -14.9 kcal/mol | 30.4 °C
GTACCCGCGAAAGCGTAC (((..(((....)))))) | -8.05 kcal/mol | 25.7 °C
GTGTCTGGAAACGGACAC (((((.(....).))))) | -41.3 kcal/mol | 54 °C
GCGCCTTCGAAAGAACGC (((..(((....)))))) | -19.2 kcal/mol | 38.6 °C
GATATCGGAAACGATGTC ((.((((....)))).)) | -30.7 kcal/mol | 46.7 °C
GATCCCTGAAGGGATC ((((((....)))))) | -32.8 kcal/mol | 64.1 °C
GGGCGAGGAAACCCACCC (((.(.(....).).))) | -16.4 kcal/mol | 30.9 °C
